In ChEMBL document CHEMBL1268930, “Design, synthesis, and biological evaluation of dibromotyrosine analogues inspired by marine natural products as inhibitors of human prostate cancer proliferation, invasion, and migration” (Bioorg Med Chem, 2010):
Calls of active or inactive are those of the source. The calls are words filed in the database; no cut-off is given here.

Columns and labels:
[1] = Cytotoxicity against rat bone marrow cells assessed as inhibition of colony formation at 10 uM by clonogenic assay; format: cell-based; conditions: bone marrow cell
In short: (§1)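 Rat femur bone marrow mononuclear cells isolated on a Histopaque-1077 gradient. 20,000 cells were plated in methylcellulose with FCS and rat recombinant GM-CSF, IL-3 and SCF (HALO kit), with compounds or vehicle. After 5 days GM-CFC colonies were measured as ATP luminescence (luciferase/luciferin) against a same-day standard curve. Results were normalized to vehicle means; n = 4; two-way ANOVA with Bonferroni tests.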

[2] = organism: Gallus gallus; assay: Antiangiogenic activity in chicken embryo chorioallantoic membrane model at 1 to 50 ug/disc after 48 hrs; format: functional, tissue-based
In short: (§2)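 Fertilized hen eggs incubated at 37 °C, constant humidity; shell windowed and taped, eggs kept upright. Compounds in CH2Cl2 or MeOH loaded on 2-mm cellulose nitrate discs (1, 10, 50 µg/disc), placed on CAM on day five between large vessels. Imaged at 0 h and every 6 h to 48 h. Blood vessels counted per 8.0 × 6.0 mm area around the disc, plus vessel length change. Graded on a 0–3 scale.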

[3] = system: PC-3; assay: Antimigratory activity against human PC3 cells after 24 hrs under serum-free condition by wound-healing assay; format: functional, cell-based; conditions: PC-3, 24 h
In short: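 Confluent PC-3 monolayers (>95%) were scratched with a pipette tip and washed with PBS and serum-free medium. Compounds were added at 20, 50 and 100 µM in serum-free medium, with 0.2% DMSO vehicle, for 24 h. Cells were fixed and Diff-Quick stained. Cells migrating into the wound were counted in ≥3 random fields at 400×. IC50 for 50% inhibition of migration; n = 3/dose.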

[4] = system: PC-3; assay: Antiinvasive activity against human PC3 cells at 50 uM after 24 hrs by cultrex BME assay; format: functional, cell-based
In short: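 PC-3 cells in RPMI with 10% FBS at 37 °C, 5% CO2. The top chamber was coated with BME overnight, then seeded with 50,000 cells in serum-free RPMI. Compounds were added to the top chamber from a 6× (300 µM) solution. The lower chamber held medium with 10% FBS, fibronectin (1 µL/mL) and fMLP (10 nM). After 24 h the invaded cells were labelled with calcein-AM for 1 h, read at ex 485/em 520 nm and counted from a standard curve. n = 3.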

[5] = system: PC-3; assay: Antiproliferative activity against human PC3 cells after 72 hrs by MTT assay; format: functional, cell-based; conditions: PC-3, 72 h
In short: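 PC-3 cells seeded at 8×10^3/well and attached 24 h. Medium replaced with serum-free RPMI containing compound (10, 50, 100 µM; DMSO stock, 0.2% DMSO at 100 µM) for 72 h at 37 °C, 5% CO2. MTT added for 4 h, solubilized, absorbance at 570 nm. % survival relative to DMSO; IC50 by nonlinear regression of log concentration vs % survival; n = 3/dose.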

[6] = Cytotoxicity against rat bone marrow cells assessed as inhibition of colony formation at 100 uM by clonogenic assay; format: cell-based; conditions: bone marrow cell; in short: as §1
[7] = organism: Gallus gallus; assay: Antiangiogenic activity in chicken embryo chorioallantoic membrane model assessed as number of blood vessels per 48 mm2 area around the treatment disc <12 at 1 to 50 ug/disc after 48 hrs
[8] = organism: Gallus gallus; assay: Antiangiogenic activity in chicken embryo chorioallantoic membrane model assessed as number of blood vessels per 48 mm2 area around the treatment disc >16. 3 at 1 to 50 ug/disc after 48 hrs; format: functional, tissue-based; in short: as §2

Compound	IC50 [3]	IC50 [5]	Activity [1]	Activity [2]	Activity [4]	Activity [6]	Activity [7]	Activity [8]
NC(=O)CC1(O)C=C(Br)C(=O)C(Br)=C1 [VERONGIAQUINOL]	–	–	Toxic	–	–	–	–	–
CCOC(=O)Cc1cc(Br)c(OC/C=C(/C)CC/C=C(/C)CCC=C(C)C)c(Br)c1	19.9 µM	16.5 µM	–	Active	Active	Non-toxic	–	–
CCOC(=O)Cc1cc(Br)c(OC(=O)c2ccccc2)c(Br)c1	44.6 µM	> 100 µM	–	Active	–	–	–	–
CCOC(=O)Cc1cc(Br)c(OC(=O)c2ccncc2)c(Br)c1	44.6 µM	> 100 µM	–	–	–	–	Active	–
CC(=O)Oc1c(Br)cc(CC(N)=O)cc1Br	74.8 µM	> 100 µM	–	Active	–	–	–	–
NC(=O)Cc1cc(Br)c(O)c(Br)c1	> 100 µM	> 100 µM	–	–	–	Non-toxic	–	inactive

Continued, in another order:

IC50 [3]	IC50 [5]	Compound	Activity [1]	Activity [2]	Activity [4]	Activity [6]	Activity [7]	Activity [8]
57.9 µM	40 µM	CCOC(=O)Cc1cc(Br)c(OCCCc2ccc(OC)cc2)c(Br)c1	–	Active	Active	Non-toxic	–	–
12.2 µM	> 100 µM	NC(=O)Cc1cc(Br)c(OC(=O)c2ccccc2)c(Br)c1	–	–	–	–	Active	–
> 100 µM	> 100 µM	CCOC(=O)Cc1cc(Br)c(OC(C)=O)c(Br)c1	–	–	–	–	–	–
18.9 µM	> 100 µM	COc1ccc(CC(=O)Oc2c(Br)cc(CC(N)=O)cc2Br)cc1	–	–	–	–	Active	–
> 100 µM	> 100 µM	CCOC(=O)Cc1cc(Br)c(O)c(Br)c1	–	–	–	Non-toxic	–	inactive
91.3 µM	49.2 µM	CCOC(=O)Cc1cc(Br)c(OCCC(C)C)c(Br)c1	–	–	–	Non-toxic	–	inactive
75.5 µM	29.7 µM	CCOC(=O)Cc1cc(Br)c(OCc2ccccc2)c(Br)c1	–	–	–	–	Active	–
< 10 µM	> 100 µM	CCOC(=O)Cc1cc(Br)c(OC(=O)Cc2ccc(OC)cc2)c(Br)c1	–	Active	–	–	–	–
